Experimental data as given in ChEMBL document CHEMBL4622984, “Structure-Based Design of a Bromodomain and Extraterminal Domain (BET) Inhibitor Selective for the N-Terminal Bromodomains That Retains an Anti-inflammatory and Antiproliferative Phenotype” (J Med Chem, 2020).

Tests used:
[1] = biological target: Bromodomain-containing protein 4 (Homo sapiens, UniProt O60885, Y97A); assay: Displacement of Alexa Fluor 647 labelled I-BET762 from N-terminal His6-tagged human BRD4 BD2 (1 to 477 residues)/BD1 Y97A mutant expressed in Escherichia coli after 1 hr by TR-FRET assay
[2] = biological target: Bromodomain-containing protein 4 (Homo sapiens, UniProt O60885, Y390A); assay: Displacement of Alexa Fluor 647 labelled I-BET762 from N-terminal His6-tagged human BRD4 BD1 (1 to 477 residues)/BD2 Y390A mutant expressed in Escherichia coli after 1 hr by TR-FRET assay
[3] = test system: PBMC; assay: Antiinflammatory activity in human PBMC assessed as reduction in LPS-induced MCP1 production incubated for 18 to 24 hrs by mesoscale assay; type: functional, cell-based
[4] = biological target: Bromodomain-containing protein 3 (Homo sapiens, UniProt Q15059, Y73A); assay: Displacement of Alexa Fluor 647 labelled I-BET762 from N-terminal His6-tagged human BRD3 BD2 (1 to 435 residues)/BD1 Y73A mutant expressed in Escherichia coli after 1 hr by TR-FRET assay
Sequence of Bromodomain-containing protein 3 (Homo sapiens, UniProt Q15059, Y73A) (Q15059 2-726 Y73A limits assumed): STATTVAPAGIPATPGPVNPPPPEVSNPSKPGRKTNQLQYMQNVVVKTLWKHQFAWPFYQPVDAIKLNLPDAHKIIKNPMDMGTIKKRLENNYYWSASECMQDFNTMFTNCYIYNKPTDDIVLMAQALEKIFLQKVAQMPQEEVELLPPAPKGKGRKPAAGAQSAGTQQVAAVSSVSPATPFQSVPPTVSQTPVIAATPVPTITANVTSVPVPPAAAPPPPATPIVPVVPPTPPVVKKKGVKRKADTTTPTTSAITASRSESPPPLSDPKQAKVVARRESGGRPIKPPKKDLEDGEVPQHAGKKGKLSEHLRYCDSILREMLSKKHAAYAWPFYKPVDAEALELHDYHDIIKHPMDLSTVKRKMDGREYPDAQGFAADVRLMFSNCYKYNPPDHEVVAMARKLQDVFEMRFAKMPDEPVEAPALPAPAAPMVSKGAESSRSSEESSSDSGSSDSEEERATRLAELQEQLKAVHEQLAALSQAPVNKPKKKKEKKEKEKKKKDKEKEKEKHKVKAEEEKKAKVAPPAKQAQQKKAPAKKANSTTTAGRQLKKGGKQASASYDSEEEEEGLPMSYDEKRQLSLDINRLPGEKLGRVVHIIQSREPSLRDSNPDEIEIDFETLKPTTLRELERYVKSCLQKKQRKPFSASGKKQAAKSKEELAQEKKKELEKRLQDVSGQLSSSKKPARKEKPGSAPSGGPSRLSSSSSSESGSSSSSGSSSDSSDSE
How it was run: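 Single-mutant tandem bromodomain constructs (Tyr→Ala in the other domain), N-terminal 6His, expressed in E. coli. Compounds were titrated from 10 mM DMSO stocks. Protein at 10 nM in 50 mM HEPES, 50 mM NaCl, 1 mM CHAPS, pH 7.4 with Alexa Fluor 647–I-BET762 tracer at 50 nM (200 nM for BRDT Y66A). Plates were equilibrated 1 h at rt in the dark, then 1.5 nM Eu-anti-6His was added.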

[5] = test system: Blood; assay: Antiinflammatory activity in human whole blood assessed as reduction in LPS-induced IL-6 production preincubated for 30 mins followed by LPS challenge and measured after overnight incubation by mesoscale assay; type: functional, tissue-based
[6] = test system: PBMC; assay: Antiinflammatory activity in human PBMC assessed as reduction in LPS-induced IL-6 production incubated for 18 to 24 hrs by mesoscale assay; type: functional, cell-based
[7] = test system: MV4-11; assay: Growth inhibition of human MV4-11 cells incubated for 72 hrs by Cell-titre glo assay; type: functional, cell-based; settings: MV4-11, 72 h
[8] = biological target: Bromodomain-containing protein 3 (Homo sapiens, UniProt Q15059, Y348A); assay: Displacement of Alexa Fluor 647 labelled I-BET762 from N-terminal His6-tagged human BRD3 BD1 (1 to 435 residues)/BD2 Y348A mutant expressed in Escherichia coli after 1 hr by TR-FRET assay
Sequence of Bromodomain-containing protein 3 (Homo sapiens, UniProt Q15059, Y348A) (Q15059 2-726 Y348A limits assumed): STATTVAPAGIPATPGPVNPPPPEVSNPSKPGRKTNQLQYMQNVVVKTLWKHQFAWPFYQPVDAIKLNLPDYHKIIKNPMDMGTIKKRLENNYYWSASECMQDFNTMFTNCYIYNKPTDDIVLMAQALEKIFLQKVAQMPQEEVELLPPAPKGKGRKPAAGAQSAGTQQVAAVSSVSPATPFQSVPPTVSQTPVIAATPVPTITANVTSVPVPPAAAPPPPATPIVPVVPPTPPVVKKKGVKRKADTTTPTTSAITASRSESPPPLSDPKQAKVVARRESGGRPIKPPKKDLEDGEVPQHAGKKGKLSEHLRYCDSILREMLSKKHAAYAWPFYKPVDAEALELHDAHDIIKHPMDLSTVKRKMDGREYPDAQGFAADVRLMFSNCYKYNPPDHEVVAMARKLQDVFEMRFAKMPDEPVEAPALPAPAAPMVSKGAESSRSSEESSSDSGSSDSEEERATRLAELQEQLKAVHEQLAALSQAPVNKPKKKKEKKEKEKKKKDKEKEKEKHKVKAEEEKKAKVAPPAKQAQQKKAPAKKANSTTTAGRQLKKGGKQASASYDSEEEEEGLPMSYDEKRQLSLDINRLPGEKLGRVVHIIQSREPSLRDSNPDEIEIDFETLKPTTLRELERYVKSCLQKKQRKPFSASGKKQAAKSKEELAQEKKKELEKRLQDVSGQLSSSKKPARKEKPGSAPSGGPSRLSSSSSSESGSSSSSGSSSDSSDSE

[9] = biological target: Bromodomain testis-specific protein (Homo sapiens, UniProt Q58F21, Y309A); assay: Displacement of Alexa Fluor 647 labelled I-BET762 from N-terminal His6-tagged human BRDT BD1 (1 to 397 residues)/BD2 Y309A mutant expressed in Escherichia coli after 1 hr by TR-FRET assay
[10] = biological target: Bromodomain testis-specific protein (Homo sapiens, UniProt Q58F21, Y66A); assay: Displacement of Alexa Fluor 647 labelled I-BET762 from N-terminal His6-tagged human BRDT BD2 (1 to 397 residues)/BD1 Y66A mutant expressed in Escherichia coli after 1 hr by TR-FRET assay
[11] = test system: Blood; assay: Antiinflammatory activity in human whole blood assessed as reduction in LPS-induced MCP1 production preincubated for 30 mins followed by LPS challenge and measured after overnight incubation by mesoscale assay; type: functional, tissue-based
[12] = species: Homo sapiens; assay: Selectivity index, difference between pIC50 for N-terminal His6-tagged human BRDT BD1 (1 to 397 residues)/ BD2 Y309A mutant expressed in Escherichia coli to pIC50 for N-terminal His6-tagged human BRDT BD2 (1 to 397 residues)/BD1 Y66A mutant expressed in Escherichia coli
[13] = biological target: Bromodomain-containing protein 2 (Homo sapiens, UniProt P25440, Y386A); assay: Displacement of Alexa Fluor 647 labelled I-BET762 from N-terminal His6-tagged human BRD2 BD1 (1 to 473 residues)/BD2 Y386A mutant expressed in Escherichia coli after 1 hr by TR-FRET assay
Sequence of Bromodomain-containing protein 2 (Homo sapiens, UniProt P25440, Y386A) (P25440 whole entry Y386A, the tested form may be a part): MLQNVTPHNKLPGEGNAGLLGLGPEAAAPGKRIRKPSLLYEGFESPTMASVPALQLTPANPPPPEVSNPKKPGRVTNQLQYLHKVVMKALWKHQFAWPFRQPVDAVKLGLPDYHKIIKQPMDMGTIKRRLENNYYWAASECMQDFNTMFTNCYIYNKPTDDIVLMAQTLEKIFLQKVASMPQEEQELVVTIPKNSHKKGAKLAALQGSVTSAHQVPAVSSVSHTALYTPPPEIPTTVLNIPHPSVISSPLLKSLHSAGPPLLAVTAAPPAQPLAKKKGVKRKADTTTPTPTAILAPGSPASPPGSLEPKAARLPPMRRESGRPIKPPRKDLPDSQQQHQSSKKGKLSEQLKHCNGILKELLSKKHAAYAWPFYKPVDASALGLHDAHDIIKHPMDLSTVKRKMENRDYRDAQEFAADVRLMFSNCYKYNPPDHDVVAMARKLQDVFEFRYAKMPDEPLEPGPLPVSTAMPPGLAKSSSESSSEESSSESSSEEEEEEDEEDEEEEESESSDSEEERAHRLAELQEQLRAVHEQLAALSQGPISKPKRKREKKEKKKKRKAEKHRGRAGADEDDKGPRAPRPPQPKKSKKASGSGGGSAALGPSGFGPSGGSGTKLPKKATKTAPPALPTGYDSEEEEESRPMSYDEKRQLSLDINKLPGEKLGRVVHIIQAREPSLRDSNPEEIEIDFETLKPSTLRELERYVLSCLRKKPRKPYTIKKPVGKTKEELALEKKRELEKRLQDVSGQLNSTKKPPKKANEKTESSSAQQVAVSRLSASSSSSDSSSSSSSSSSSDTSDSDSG

[14] = species: Homo sapiens; assay: Selectivity index, difference between pIC50 for N-terminal His6-tagged human BRD3 BD1 (1 to 435 residues)/BD2 Y348A mutant expressed in Escherichia coli to pIC50 for N-terminal His6-tagged human BRD3 BD2 (1 to 435 residues)/BD1 Y73A mutant expressed in Escherichia coli
[15] = species: Homo sapiens; assay: Selectivity index, difference between pIC50 for N-terminal His6-tagged human BRD2 BD1 (1 to 473 residues)/ BD2 Y386A mutant expressed in Escherichia coli to pIC50 for N-terminal His6-tagged human BRD2 BD2 (1 to 473 residues)/BD1 Y113A mutant expressed in Escherichia coli
[16] = biological target: Bromodomain-containing protein 2 (Homo sapiens, UniProt P25440, Y113A); assay: Displacement of Alexa Fluor 647 labelled I-BET762 from N-terminal His6-tagged human BRD2 BD2 (1 to 473 residues)/BD1 Y113A mutant expressed in Escherichia coli after 1 hr by TR-FRET assay
Sequence of Bromodomain-containing protein 2 (Homo sapiens, UniProt P25440, Y113A) (P25440 whole entry Y113A, the tested form may be a part): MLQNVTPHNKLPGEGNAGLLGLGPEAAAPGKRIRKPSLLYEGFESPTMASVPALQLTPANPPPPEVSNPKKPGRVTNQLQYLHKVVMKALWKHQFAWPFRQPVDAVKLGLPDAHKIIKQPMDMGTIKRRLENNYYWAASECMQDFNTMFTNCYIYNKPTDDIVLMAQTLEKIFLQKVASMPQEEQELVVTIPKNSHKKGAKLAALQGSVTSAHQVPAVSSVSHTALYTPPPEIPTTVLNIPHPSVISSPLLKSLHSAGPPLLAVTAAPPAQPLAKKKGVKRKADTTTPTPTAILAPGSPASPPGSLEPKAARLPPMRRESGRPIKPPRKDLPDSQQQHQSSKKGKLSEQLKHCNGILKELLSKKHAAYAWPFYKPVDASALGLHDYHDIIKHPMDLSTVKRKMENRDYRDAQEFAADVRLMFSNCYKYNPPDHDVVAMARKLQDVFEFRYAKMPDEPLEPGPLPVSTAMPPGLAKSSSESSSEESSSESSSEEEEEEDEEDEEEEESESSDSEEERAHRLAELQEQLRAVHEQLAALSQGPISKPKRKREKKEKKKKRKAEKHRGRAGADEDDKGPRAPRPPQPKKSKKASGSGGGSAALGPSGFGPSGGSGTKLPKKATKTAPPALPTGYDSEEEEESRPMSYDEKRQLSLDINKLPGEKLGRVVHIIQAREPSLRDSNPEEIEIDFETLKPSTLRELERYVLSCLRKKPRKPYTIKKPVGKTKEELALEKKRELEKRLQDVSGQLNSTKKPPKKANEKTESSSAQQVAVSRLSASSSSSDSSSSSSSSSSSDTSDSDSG

[17] = Cmax in CD1 mouse at 10 mg/kg, ip measured up to 12 hrs by reverse-phase LC-MS/MS analysis; type: ADME, organism-based; parameters: dose 10 mg/kg, route intraperitoneal; settings: in vivo
How it was run: (§1)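 Three male CD1 mice (30–33 g) given a single ip dose of 10 mg/kg, formulated at 2 mg/mL in 10% Kleptose in saline at pH 5 and dosed at 5 mL/kg. Serial tail-vein blood (ca. 20 µL) was taken up to 12 h, with a terminal cardiac sample at 24 h. Blood was diluted 1:1 with water, extracted by acetonitrile protein precipitation with internal standard, and quantified by reverse-phase LC-MS/MS (positive ion) against standards in control blood. Values are mean of n = 3.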

[18] = Tmax in CD1 mouse at 10 mg/kg, ip measured up to 12 hrs by reverse-phase LC-MS/MS analysis; type: ADME, organism-based; settings: in vivo; how it was run: as §1
[19] = Terminal half life in CD1 mouse at 10 mg/kg, ip measured after 7 to 24 hrs by reverse-phase LC-MS/MS analysis; type: ADME, organism-based; settings: in vivo, read-out: beta t1/2 (converted); how it was run: as §1
[20] = Unbound fraction in CD1 mouse blood at 200 to 1000 ng/ml incubated for 4 hrs by LC-MS/MS-based rapid equilibrium dialysis method; type: ADME, tissue-based
[21] = AUCinfinity in CD1 mouse at 10 mg/kg, ip measured up to 12 hrs by reverse-phase LC-MS/MS analysis; type: ADME, organism-based; parameters: dose 10 mg/kg, time infinity, route intraperitoneal; settings: in vivo; how it was run: as §1
[22] = Elimination half life in CD1 mouse at 10 mg/kg, ip measured up to 7 hrs by reverse-phase LC-MS/MS analysis; type: ADME, organism-based; settings: in vivo, read-out: beta t1/2 (converted); how it was run: as §1
[23] = biological target: T1, Bromodomain-containing protein 3 (Homo sapiens, UniProt Q15059); assay: Binding affinity to BRD3 BD1 (unknown origin) by isothermal titration calorimetric method
T1 sequence (Q15059 whole entry): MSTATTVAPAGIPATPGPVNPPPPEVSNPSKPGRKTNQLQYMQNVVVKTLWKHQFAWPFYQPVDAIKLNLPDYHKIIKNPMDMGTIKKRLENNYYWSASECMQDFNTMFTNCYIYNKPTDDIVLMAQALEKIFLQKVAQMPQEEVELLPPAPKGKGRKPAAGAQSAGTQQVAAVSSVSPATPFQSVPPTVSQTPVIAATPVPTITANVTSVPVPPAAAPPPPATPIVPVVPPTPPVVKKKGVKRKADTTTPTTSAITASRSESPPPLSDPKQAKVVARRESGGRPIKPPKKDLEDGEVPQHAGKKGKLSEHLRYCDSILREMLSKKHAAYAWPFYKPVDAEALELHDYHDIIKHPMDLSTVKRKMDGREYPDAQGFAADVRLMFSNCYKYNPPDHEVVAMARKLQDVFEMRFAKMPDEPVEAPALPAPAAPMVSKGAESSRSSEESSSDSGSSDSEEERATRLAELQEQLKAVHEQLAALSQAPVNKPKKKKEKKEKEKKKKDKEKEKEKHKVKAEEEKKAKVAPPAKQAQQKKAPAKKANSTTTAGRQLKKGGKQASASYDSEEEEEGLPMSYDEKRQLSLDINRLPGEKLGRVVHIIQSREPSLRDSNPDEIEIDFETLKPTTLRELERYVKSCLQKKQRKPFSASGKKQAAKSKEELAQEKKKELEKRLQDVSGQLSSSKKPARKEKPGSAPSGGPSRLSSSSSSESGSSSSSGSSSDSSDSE

[24] = biological target: T2, Bromodomain-containing protein 2 (Homo sapiens, UniProt P25440); assay: Binding affinity to BRD2 BD2 (unknown origin) by isothermal titration calorimetric method
T2 sequence (P25440 whole entry): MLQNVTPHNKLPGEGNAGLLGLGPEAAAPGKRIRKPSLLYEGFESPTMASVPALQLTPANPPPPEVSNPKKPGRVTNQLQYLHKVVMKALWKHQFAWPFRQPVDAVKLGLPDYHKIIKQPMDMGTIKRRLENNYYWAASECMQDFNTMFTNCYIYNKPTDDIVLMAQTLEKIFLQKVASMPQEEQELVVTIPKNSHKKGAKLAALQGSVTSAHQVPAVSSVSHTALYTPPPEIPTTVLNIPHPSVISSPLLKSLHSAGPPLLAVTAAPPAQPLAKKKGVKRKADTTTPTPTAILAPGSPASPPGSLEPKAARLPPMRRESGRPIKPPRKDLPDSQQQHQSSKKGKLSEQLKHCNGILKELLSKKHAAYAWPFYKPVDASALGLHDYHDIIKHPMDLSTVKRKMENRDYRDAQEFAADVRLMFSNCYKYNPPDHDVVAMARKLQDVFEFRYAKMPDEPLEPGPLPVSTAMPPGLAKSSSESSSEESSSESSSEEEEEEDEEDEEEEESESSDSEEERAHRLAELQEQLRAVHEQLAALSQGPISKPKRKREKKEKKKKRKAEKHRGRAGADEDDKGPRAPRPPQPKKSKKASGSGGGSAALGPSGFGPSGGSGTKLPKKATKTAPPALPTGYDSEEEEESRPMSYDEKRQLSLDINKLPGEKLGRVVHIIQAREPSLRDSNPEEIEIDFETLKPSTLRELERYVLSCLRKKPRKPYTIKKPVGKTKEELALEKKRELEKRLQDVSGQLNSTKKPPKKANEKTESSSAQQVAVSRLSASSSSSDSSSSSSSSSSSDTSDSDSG

[25] = biological target: T2, Bromodomain-containing protein 2; assay: Binding affinity to BRD2 BD1 (unknown origin) by isothermal titration calorimetric method
[26] = biological target: T1, Bromodomain-containing protein 3; assay: Binding affinity to BRD3 BD2 (unknown origin) by isothermal titration calorimetric method

| Compound | IC50 [1] [µM] | IC50 [2] [nM] | other results |
| --- | --- | --- | --- |
| CNCCCOc1cc2c(cc1-c1c(C)noc1C)ncc1c2n(C(C)c2ccccn2)c(=O)n1C (stereo unspecified) | 25.1 | 1000 | – |
| COc1cc2c(cc1-c1c(C)noc1C)ncc1[nH]c(=O)n([C@H](C)c3ccccn3)c12 | – | – | IC50 [3]: 39.8 nM; IC50 [4]: 79.4 nM; IC50 [5]: 1000 nM; IC50 [6]: 126 nM; IC50 [7]: 100 nM; IC50 [8]: 31.6 nM; IC50 [9]: 126 nM; IC50 [10]: 1580 nM; IC50 [11]: 200 nM |
| Cc1noc(C)c1-c1cc2ncc3c(c2cc1C(=O)O)n(C(C)c1ccccn1)c(=O)n3C (stereo unspecified) | > 50.1 | 12600 | – |
| Cc1noc(C)c1-c1cc2ncc3c(c2cc1OCCCN)n(C(C)c1ccccn1)c(=O)n3C (stereo unspecified) | 15.8 | 631 | – |
| COCc1nc2cnc3cc(-c4c(C)noc4C)c(OC)cc3c2n1[C@H](C)c1ccccc1 | 0.0398 | 10 | Selectivity Index [12]: 13; IC50 [4]: 15.8 nM; IC50 [13]: 12.6 nM; Selectivity Index [14]: 1.6; Selectivity Index [15]: 3.2; IC50 [8]: 10 nM; IC50 [16]: 39.8 nM; IC50 [9]: 25.1 nM; IC50 [10]: 316 nM |
| Cc1noc(C)c1-c1cc2ncc3c(c2cc1O[C@H]1C[C@@H](N)C1)n(C(C)c1ccccn1)c(=O)n3C (stereo partly specified) | 10 | 251 | – |
| COCc1nc2cnc3cc(-c4c(C)noc4C)c(OC[C@H]4CCNC4)cc3c2n1[C@H](C)c1ccccc1 [GSK778] | – | – | Cmax [17]: 2400 nM; Tmax [18]: 15 to 30 min; half-life [19]: 492 min; IC50 [4]: 1000 nM; IC50 [5]: 251 nM; IC50 [13]: 79.4 nM; IC50 [7]: 100 nM; fraction unbound at 4 h [20]: 0.08; AUC(0-inf) [21]: 3.34 µM·h; IC50 [16]: 3160 nM; half-life [22]: 54 min |
| Cc1noc(C)c1-c1cc2ncc3c(c2cc1O[C@H]1C[C@H](N)C1)n(C(C)c1ccccn1)c(=O)n3C (stereo partly specified) | 3.16 | 79.4 | – |
| Cc1noc(C)c1-c1cc2ncc3c(c2cc1OCC1CCNCC1)n(C(C)c1ccccn1)c(=O)n3C (stereo unspecified) | 39.8 | 794 | – |
| Cc1noc(C)c1-c1cc2ncc3c(c2cc1O[C@@H]1CCNC1)n([C@H](C)c1ccccn1)c(=O)n3C | 50.1 | 1260 | – |
| COc1ccc2c(c1)C(c1ccc(Cl)cc1)=N[C@@H](NC(=O)OCc1ccccc1)c1nnc(C)n1-2 | – | – | IC50 [3]: 50.1 nM; IC50 [5]: 1580 nM; IC50 [6]: 316 nM; IC50 [7]: 200 nM; IC50 [11]: 200 nM |
| Cc1noc(C)c1-c1cc2ncc3c(c2cc1OC[C@@H]1CCNC1)n(C(C)c1ccccn1)c(=O)n3C (mixture of isomers) | 31.6 | 794 | – |
| Cc1noc(C)c1-c1cc2ncc3c(c2cc1OCCN(C)C)n([C@H](C)c1ccccn1)c(=O)n3C | > 50.1 | 2000 | – |
| Cc1noc(C)c1-c1cc2ncc3c(c2cc1CC(=O)O)n(C(C)c1ccccn1)c(=O)n3C (stereo unspecified) | > 50.1 | > 50100 | – |
| Cc1noc(C)c1-c1cc2ncc3c(c2cc1OCCN)n(C(C)c1ccccn1)c(=O)n3C (stereo unspecified) | 31.6 | 1260 | – |
| Cc1noc(C)c1-c1cc2ncc3c(c2cc1OCC(=O)O)n([C@H](C)c1ccccn1)c(=O)n3C | 12.6 | 2000 | – |
| Cc1noc(C)c1-c1cc2ncc3c(c2cc1O[C@H]1CCNC1)n(C(C)c1ccccn1)c(=O)n3C (mixture of isomers) | > 50.1 | 6310 | – |
| CC(=O)NCCCOc1cc2c(cc1-c1c(C)noc1C)ncc1c2n(C(C)c2ccccn2)c(=O)n1C (stereo unspecified) | 3.16 | 794 | – |
| Cc1noc(C)c1-c1cc2ncc3c(c2cc1OCCCN(C)C)n([C@H](C)c1ccccn1)c(=O)n3C | > 50.1 | 1000 | – |
| CC(=O)NCCCCn1c2c(c3ccccc31)C(=O)NCC2 | – | – | Kd [23]: 3.3 to 8.6 µM; Kd [24]: > 300 µM; Kd [25]: 3.3 to 8.6 µM; Kd [26]: > 300 µM |
| Cc1noc(C)c1-c1cc2ncc3c(c2cc1OCCCO)n(C(C)c1ccccn1)c(=O)n3C (stereo unspecified) | 6.31 | 501 | – |
| Cc1noc(C)c1-c1cc2ncc3c(c2cc1OC[C@H]1CCNC1)n(C(C)c1ccccn1)c(=O)n3C (mixture of isomers) | 25.1 | 501 | – |
| COc1cc2c(cc1-c1c(C)noc1C)ncc1c2n([C@H](C)c2ccccn2)c(=O)n1C | 0.501 | 50.1 | – |
